Test [1] relates to Escherichia coli. The test is described as follows: Antibacterial activity against Escherichia coli TG1 pET28a plasmid encoded for APH(3')-3a after 12 to 18 hrs. In kind it is functional. In outline: (§1)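 Broth microdilution. Bacterial suspension adjusted with broth to absorbance 0.08–0.1 at 625 nm, diluted further in broth, and mixed in wells with 2-fold serial dilutions of compound. Plates incubated at 35°C for 12–18 h. MIC is the lowest concentration inhibiting growth; each determination repeated at least three times.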

In test [2] the test system is Escherichia coli. The test is described as follows: Antibacterial activity against Escherichia coli TG1 pTZ19U-3 plasmid encoded for APH(3')-1 after 12 to 18 hrs. Type of test: functional. The procedure, abridged: as §1
Test [3] concerns Escherichia coli. The test is described as follows: Antibacterial activity against aminoglycoside-susceptible Escherichia coli ATCC 25922 after 12 to 18 hrs. Type of test: functional. The procedure, abridged: as §1
Test [4] deals with Escherichia coli. The test is described as follows: Antibacterial activity against aminoglycoside-susceptible Escherichia coli TG1 after 12 to 18 hrs. In kind it is functional. The procedure, abridged:
as §1

The subject of test [5] is Enterococcus. The test is described as follows: Activity of Enterococcus APH(3')-3a.
A further test has as its system Staphylococcus aureus. The test is described as follows: Antibacterial activity against aminoglycoside-susceptible Staphylococcus aureus ATCC 25923 after 12 to 18 hrs. Type of test: functional. In outline: as §1
In test [6] the test system is Escherichia coli. The test can be described thus: Antibacterial activity against Escherichia coli TG1 pSF815 plasmid encoded for AAC(6')/APH(2') after 12 to 18 hrs. Type of test: functional. In outline: as §1
In test [7] the test system is Enterococcus. The test is described as follows: Ratio of kcat to Km of Enterococcus APH(3')-3a.

This note sets out measurements from ChEMBL document CHEMBL1140232, “Surprising alteration of antibacterial activity of 5"-modified neomycin against resistant bacteria” (2008).

Converted amounts (≈) assume the structure as drawn.

One may read the MIC as the smallest concentration in the dilution series that meets the test's criterion for growth inhibition. Low values mean a more susceptible organism, high ones a less susceptible organism. Broadly, the Km is the substrate concentration at which the rate is half of its maximum. What is called Vmax is the rate approached at saturating substrate. By kcat is commonly meant the maximal rate divided by the concentration of active sites.

In the case of `NC[C@@H]1O[C@H](O[C@H]2[C@@H](O)[C@H](O[C@@H]3[C@@H](O)[C@H](N)C[C@H](N)[C@H]3O[C@H]3O[C@H](CN)[C@@H](O)[C@H](O)[C@H]3N)O[C@@H]2CNC(=O)c2cc(-c3ccccc3)nc3ccccc23)[C@H](N)[C@@H](O)[C@@H]1O`, the minimum inhibitory concentration (MIC) is 32 µg/mL (≈ 37.9 µM) with Escherichia coli [1]; not below 2000 µg/mL in the test with Escherichia coli [2]; 8 µg/mL (≈ 9.47 µM) against Escherichia coli [3]; 8 µg/mL (≈ 9.47 µM) in the test with Escherichia coli [4]; 4 µg/mL (≈ 4.73 µM) in the test with Staphylococcus aureus; 16 µg/mL (≈ 18.9 µM) with Escherichia coli [6]. Further, the Michaelis-Menten constant (Km) in the test with Enterococcus [5] is 400 µM. Also, the Vmax with Enterococcus [5] was determined as 0.38 µmol/min/mg. Further, the kcat in the test on Enterococcus [5] came out at 0.19 s⁻¹. In addition, the kcat/Km in the test with Enterococcus [7] was 0.048 ×10⁴ /M/s.
`NC[C@@H]1O[C@@H](O[C@H]2[C@H](O)[C@@H](O[C@H]3O[C@H](CO)[C@@H](O)[C@H](N)[C@H]3O)[C@H](N)C[C@@H]2N)[C@@H](O)[C@H](O)[C@H]1O` [KANAMYCIN A] displayed an MIC in the test with Escherichia coli [1] of 125 µg/mL (≈ 258 µM). Besides, in the test with Enterococcus [5], the Michaelis constant (Km) worked out at 8.2 µM, the Vmax worked out at 6.96 µmol/min/mg and the catalytic constant (kcat) is 3.48 s⁻¹. In addition, the kcat/Km in the test on Enterococcus [7] came to 42.4 ×10⁴ /M/s.
`CNCc1cn(C[C@H]2O[C@@H](O[C@@H]3[C@@H](O)[C@H](N)C[C@H](N)[C@H]3O[C@H]3O[C@H](CN)[C@@H](O)[C@H](O)[C@H]3N)[C@H](O)[C@@H]2O[C@H]2O[C@@H](CN)[C@@H](O)[C@H](O)[C@H]2N)nn1`: the minimum inhibitory concentration (MIC) with Escherichia coli [1] is 125 µg/mL (≈ 176 µM); in the test on Escherichia coli [2], not below 2000 µg/mL; in the test on Escherichia coli [3], 8 µg/mL (≈ 11.3 µM); in the test with Escherichia coli [4], 16 µg/mL (≈ 22.6 µM); against Staphylococcus aureus, 1 µg/mL (≈ 1.41 µM); with Escherichia coli [6] it was 16 µg/mL (≈ 22.6 µM). In addition, the Michaelis constant (Km) in the test on Enterococcus [5] amounted to 100 µM. Further, in the test with Enterococcus [5], the maximum rate (Vmax) turned out to be 0.72 µmol/min/mg. Further, in the test with Enterococcus [5], the turnover number (kcat) is 0.36 s⁻¹. The kcat/Km in the test on Enterococcus [7] is 0.36 ×10⁴ /M/s.
For `NC[C@@H]1O[C@H](O[C@H]2[C@@H](O)[C@H](O[C@@H]3[C@@H](O)[C@H](N)C[C@H](N)[C@H]3O[C@H]3O[C@H](CN)[C@@H](O)[C@H](O)[C@H]3N)O[C@@H]2Cn2cc(C3CCCCN3)nn2)[C@H](N)[C@@H](O)[C@@H]1O` (stereo not given in full), the MIC in the test with Escherichia coli [1] was 125 µg/mL (≈ 167 µM); with Escherichia coli [2], not below 2000 µg/mL; in the test on Escherichia coli [3], 8 µg/mL (≈ 10.7 µM); in the test with Escherichia coli [4], 16 µg/mL (≈ 21.4 µM); against Staphylococcus aureus, 2 µg/mL (≈ 2.67 µM); against Escherichia coli [6] it was 16 µg/mL (≈ 21.4 µM). Also, in the test with Enterococcus [5], the Michaelis-Menten constant (Km) came to 150 µM. In addition, the Vmax with Enterococcus [5] amounted to 0.54 µmol/min/mg. The catalytic constant (kcat) in the test on Enterococcus [5] stood at 0.27 s⁻¹. Also, the kcat/Km with Enterococcus [7] came out at 0.18 ×10⁴ /M/s.
For the compound `NCc1cn(C[C@H]2O[C@@H](O[C@@H]3[C@@H](O)[C@H](N)C[C@H](N)[C@H]3O[C@H]3O[C@H](CN)[C@@H](O)[C@H](O)[C@H]3N)[C@H](O)[C@@H]2O[C@H]2O[C@@H](CN)[C@@H](O)[C@H](O)[C@H]2N)nn1`, the MIC in the test on Escherichia coli [1] came out at 64 µg/mL (≈ 92.1 µM); against Escherichia coli [2], 1000 µg/mL (≈ 1440 µM); against Escherichia coli [3], 8 µg/mL (≈ 11.5 µM); with Escherichia coli [4], 16 µg/mL (≈ 23 µM); against Staphylococcus aureus it was 1 µg/mL (≈ 1.44 µM); with Escherichia coli [6] it was 16 µg/mL (≈ 23 µM). Moreover, the Km in the test with Enterococcus [5] amounted to 111 µM. For the same compound, the Vmax in the test on Enterococcus [5] stood at 0.68 µmol/min/mg. Also, in the test with Enterococcus [5], the kcat worked out at 0.34 s⁻¹. Further, in the test on Enterococcus [7], the kcat/Km was 0.3 ×10⁴ /M/s.
As to `CCCCCCc1cn(C[C@H]2O[C@@H](O[C@@H]3[C@@H](O)[C@H](N)C[C@H](N)[C@H]3O[C@H]3O[C@H](CN)[C@@H](O)[C@H](O)[C@H]3N)[C@H](O)[C@@H]2O[C@H]2O[C@@H](CN)[C@@H](O)[C@H](O)[C@H]2N)nn1`, the minimum inhibitory concentration (MIC) in the test on Escherichia coli [1] was 32 µg/mL (≈ 42.7 µM); with Escherichia coli [2] it was 500 µg/mL (≈ 667 µM); against Escherichia coli [3], 32 µg/mL (≈ 42.7 µM); in the test with Escherichia coli [4] it was 8 µg/mL (≈ 10.7 µM); in the test with Staphylococcus aureus, 4 µg/mL (≈ 5.33 µM); against Escherichia coli [6], 16 µg/mL (≈ 21.3 µM). For the same compound, the Km in the test with Enterococcus [5] was found to be 127 µM. Moreover, the Vmax in the test on Enterococcus [5] is 0.75 µmol/min/mg. Also, in the test on Enterococcus [5], the kcat worked out at 0.38 s⁻¹. The kcat/Km in the test on Enterococcus [7] worked out at 0.3 ×10⁴ /M/s.
Consider `NC[C@@H]1O[C@H](O[C@H]2[C@@H](O)[C@H](O[C@@H]3[C@@H](O)[C@H](N)C[C@H](N)[C@H]3O[C@H]3O[C@H](CN)[C@@H](O)[C@H](O)[C@H]3N)O[C@@H]2CNC(=O)[C@@H](N)Cc2c[nH]c3ccccc23)[C@H](N)[C@@H](O)[C@@H]1O`, for which the MIC against Escherichia coli [1] is 64 µg/mL (≈ 80 µM); with Escherichia coli [2], not below 2000 µg/mL; against Escherichia coli [3], 16 µg/mL (≈ 20 µM); in the test on Escherichia coli [4], 8 µg/mL (≈ 10 µM); against Staphylococcus aureus it was 2 µg/mL (≈ 2.5 µM); in the test with Escherichia coli [6] it was 16 µg/mL (≈ 20 µM). The Km in the test on Enterococcus [5] turned out to be 322 µM. In the test on Enterococcus [5], the Vmax was 0.57 µmol/min/mg. Further, in the test on Enterococcus [5], the kcat turned out to be 0.29 s⁻¹. The kcat/Km in the test on Enterococcus [7] stood at 0.1 ×10⁴ /M/s.
As to `NCCCC[C@H](N)C(=O)NC[C@H]1O[C@@H](O[C@@H]2[C@@H](O)[C@H](N)C[C@H](N)[C@H]2O[C@H]2O[C@H](CN)[C@@H](O)[C@H](O)[C@H]2N)[C@H](O)[C@@H]1O[C@H]1O[C@@H](CN)[C@@H](O)[C@H](O)[C@H]1N`, the MIC against Escherichia coli [1] amounted to 32 µg/mL (≈ 43.1 µM); with Escherichia coli [2] it was 125 µg/mL (≈ 168 µM); in the test with Escherichia coli [3] it was 16 µg/mL (≈ 21.6 µM); in the test with Escherichia coli [4], 16 µg/mL (≈ 21.6 µM); against Staphylococcus aureus, 2 µg/mL (≈ 2.7 µM); with Escherichia coli [6], 32 µg/mL (≈ 43.1 µM). For the same compound, in the test on Enterococcus [5], the Michaelis-Menten constant (Km) worked out at 78 µM. Further, the Vmax with Enterococcus [5] is 0.79 µmol/min/mg. Further, in the test with Enterococcus [5], the catalytic constant (kcat) turned out to be 0.4 s⁻¹. The kcat/Km with Enterococcus [7] came to 0.51 ×10⁴ /M/s.
With `NC[C@@H]1O[C@H](O[C@H]2[C@@H](O)[C@H](O[C@@H]3[C@@H](O)[C@H](N)C[C@H](N)[C@H]3O[C@H]3O[C@H](CN)[C@@H](O)[C@H](O)[C@H]3N)O[C@@H]2CNC(=O)[C@@H]2CCCN2)[C@H](N)[C@@H](O)[C@@H]1O`, the minimal inhibitory concentration (MIC) was 64 µg/mL (≈ 90 µM) against Escherichia coli [1]; not below 2000 µg/mL against Escherichia coli [2]; 16 µg/mL (≈ 22.5 µM) in the test on Escherichia coli [3]; 16 µg/mL (≈ 22.5 µM) against Escherichia coli [4]; 0.5 µg/mL (≈ 0.703 µM) in the test on Staphylococcus aureus; 16 µg/mL (≈ 22.5 µM) against Escherichia coli [6]. The Michaelis-Menten constant (Km) with Enterococcus [5] is 80 µM. Besides, the Vmax in the test on Enterococcus [5] is 0.63 µmol/min/mg. In the test with Enterococcus [5], the kcat is 0.32 s⁻¹. Also, in the test on Enterococcus [7], the kcat/Km worked out at 0.4 ×10⁴ /M/s.
In the case of `NC[C@@H]1O[C@H](O[C@H]2[C@@H](O)[C@H](O[C@@H]3[C@@H](O)[C@H](N)C[C@H](N)[C@H]3O[C@H]3O[C@H](CN)[C@@H](O)[C@H](O)[C@H]3N)O[C@@H]2Cn2cc(CNC(=O)c3cc(-c4ccccc4)nc4ccccc34)nn2)[C@H](N)[C@@H](O)[C@@H]1O`, the MIC in the test on Escherichia coli [1] came out at 16 µg/mL (≈ 17.3 µM); in the test on Escherichia coli [2] it was 500 µg/mL (≈ 540 µM); against Escherichia coli [3], 32 µg/mL (≈ 34.6 µM); against Escherichia coli [4], 8 µg/mL (≈ 8.64 µM); in the test with Staphylococcus aureus, 8 µg/mL (≈ 8.64 µM); with Escherichia coli [6], 32 µg/mL (≈ 34.6 µM). Besides, in the test with Enterococcus [5], the Km was determined as 410 µM. Also, in the test on Enterococcus [5], the Vmax worked out at 0.3 µmol/min/mg. Besides, the turnover number (kcat) in the test with Enterococcus [5] amounted to 0.15 s⁻¹. For the same compound, the kcat/Km in the test with Enterococcus [7] amounted to 0.037 ×10⁴ /M/s.
For the compound `NC[C@@H]1O[C@H](O[C@H]2[C@@H](O)[C@H](O[C@@H]3[C@@H](O)[C@H](N)C[C@H](N)[C@H]3O[C@H]3O[C@H](CN)[C@@H](O)[C@H](O)[C@H]3N)O[C@@H]2CNC(=O)[C@H]2CCCN2)[C@H](N)[C@@H](O)[C@@H]1O`, the MIC in the test on Escherichia coli [1] is 64 µg/mL (≈ 90 µM); in the test with Escherichia coli [2], not below 2000 µg/mL; against Escherichia coli [3], 8 µg/mL (≈ 11.3 µM); with Escherichia coli [4], 8 µg/mL (≈ 11.3 µM); in the test with Staphylococcus aureus it was 0.5 µg/mL (≈ 0.703 µM); against Escherichia coli [6], 16 µg/mL (≈ 22.5 µM). Further, the Km in the test with Enterococcus [5] was 70 µM. Moreover, the Vmax in the test with Enterococcus [5] turned out to be 0.72 µmol/min/mg. Moreover, in the test on Enterococcus [5], the turnover number (kcat) worked out at 0.36 s⁻¹. Besides, the kcat/Km in the test on Enterococcus [7] turned out to be 0.51 ×10⁴ /M/s.
